Hits are enriched below; roughly 2.1% of the tested compounds scored in any of these assays.
dFosB act = activators of delta FosB homodimer, primary screen, biochemical, fluorescence polarization, TAMRA-CDK5 oligo, single point; AID 493131, 2011; Protein FosB (Mus musculus), P13346; hit rate 0.99% among 340,000; activation, % at 25 µM; purified delta FosB; percent of positive-control signal above neutral wells;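 active means mean activation above about 17%, with every replicate also reaching it, limit read from the data, passing the limit was not always enough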
CDK5 inh = inhibitors of human CDK5/p35 kinase, primary screen, biochemical, single concentration | hit rate 0.01% among 330,000 | Cyclin-dependent kinase 5 (Homo sapiens) + Cyclin-dependent kinase 5 activator 1 (Homo … | inhibition, % at 10 µM | Recombinant CDK5/p35, ADP-Glo luminescence, 60 min;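 active means highest replicate inhibition of at least 50% and at least 75% of replicates reaching 50%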;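 further: plate controls were DMSO neutral control for no effect and GW8510 at 10 µM for full effect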
Target sequence (Q00535 whole entry, looked up): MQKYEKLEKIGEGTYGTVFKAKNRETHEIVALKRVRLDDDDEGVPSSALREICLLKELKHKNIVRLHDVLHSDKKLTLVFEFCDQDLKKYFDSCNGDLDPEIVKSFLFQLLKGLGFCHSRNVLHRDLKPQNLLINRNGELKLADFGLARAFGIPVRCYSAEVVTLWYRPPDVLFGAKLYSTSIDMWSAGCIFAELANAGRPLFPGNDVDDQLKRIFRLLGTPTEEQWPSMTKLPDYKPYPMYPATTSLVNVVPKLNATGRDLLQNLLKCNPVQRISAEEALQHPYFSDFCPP
Target sequence (Q15078 whole entry, looked up): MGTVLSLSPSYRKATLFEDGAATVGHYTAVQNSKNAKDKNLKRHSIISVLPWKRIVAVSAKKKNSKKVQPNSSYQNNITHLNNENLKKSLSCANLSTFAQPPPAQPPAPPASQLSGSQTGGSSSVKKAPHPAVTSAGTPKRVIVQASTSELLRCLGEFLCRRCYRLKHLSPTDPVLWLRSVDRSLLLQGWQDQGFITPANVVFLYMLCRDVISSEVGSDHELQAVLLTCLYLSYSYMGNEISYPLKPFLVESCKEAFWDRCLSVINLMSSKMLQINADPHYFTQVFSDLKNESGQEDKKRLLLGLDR
PKA-R2B act = activators of PKA-R2B holoenzyme, primary screen, biochemical, fluorescence polarization, Cy5-IP20, human. cAMP-dependent protein kinase catalytic subunit beta (Homo sapiens) + cAMP-dependent …. PKA-R2B holoenzyme dissociation; R2B truncated from residue 108, S112A mutant; 0% DMSO only, 100% 113 µM cGMP. activation, % at 11.4 µM. hit rate 0.079% among 340,000. AID 504700, 2011;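 active means activation above a cutoff set at the mean over all compounds plus 3 SD, cut at about 18% in these data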;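 further: higher means more holoenzyme dissociation and a rise in polarization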
SR-BI HDL uptake = inhibitors of SR-BI mediated HDL lipid uptake, primary screen, ldlA[mSR-BI] cells, fluorescence, single point | Scavenger receptor class B member 1 (Mus musculus), Q61009 | ldlA[mSR-BI] CHO cells, DiI-HDL uptake fluorescence, 3 h | inhibition, % at 12.5 µM | hit rate 0.96% among 320,000 | AID 488896, 2010;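 active means mean replicate inhibition of at least 70% and a set share of replicates each scoring 70 or more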;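 further: 0% = median of neutral control wells and 100% = median of positive control wells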
SR-BI DiI-HDL act = activators of SR-BI mediated DiI-HDL uptake, primary screen, ldlA[mSR-BI] CHO cells, DiI fluorescence; 3 h; 100 = double the neutral-control signal; activation, % at 12.5 µM; hit rate 0.096% among 320,000; AID 504775, 2011;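 active means mean replicate activation of at least 60% and every replicate at or above 60%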;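 further: 0% = median plate neutral-control signal and 100% = twice that signal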
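Assay system: LDL receptor-deficient CHO ldlA cells overexpressing murine SR-BI / Medium: BSA-supplemented, HEPES-buffered Ham's F12, pH 7.4 / Probe or stimulus: DiI-labelled HDL at 10 µg/mL final / Timing: compound with DiI-HDL co-incubation, 3 h at 37 °C / Technique: bottom-read cell fluorescence after medium removal, ex 550/em 595 nm / Measure: HDL uptake via cellular fluorescence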
PKA-R1A act = activators of PKA-R1A holoenzyme, primary screen, biochemical, fluorescence polarization, Cy5-IP20, bovine R1A, mouse PKAc. AID 504707, 2011. activation, % at 11.4 µM. cAMP-dependent protein kinase type I-alpha regulatory subunit (Bos taurus) + …. hit rate 0.083% among 340,000. PKA-R1A dissociation; scaled: DMSO 0%, 113 µM cGMP 100%;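 active means percent activation above the mean of all tested compounds plus 3 SD, cut at about 19% in these data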;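 further: higher means more PKAc released from R1A so a rise in polarization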
* = called active by the depositor; . = no result shown.

SMILES | dFosB act | CDK5 inh | PKA-R2B act | SR-BI HDL uptake | SR-BI DiI-HDL act | PKA-R1A act
CC1=C(/C=C/C(C)=N\NC(=O)c2ccncc2)C(C)(C)CCC1 | -0.8 | 0.5 | -0.4 | 87.1* | -87.1 | 0.2
COc1ccc(-c2csc(Nc3ncccc3C)n2)cc1OC | -2.9 | 0.2 | -10.0 | 72.0* | -72.0 | -12.0
O=S1(=O)CCOC[C@H](c2ccccc2)N1Cc1ccccc1 | 4.6 | 0.4 | -6.2 | -1.5 | 1.5 | -3.3
Cc1cccc(NC(=O)CSc2nnc(CNC(=O)c3ccc(S(=O)(=O)N(C)C)cc3)n2-c2cccc(C)c2)c1 | -3.9 | 1.4 | -2.0 | 84.8* | -84.8 | -20.9
COc1cccc(-c2nc(-c3ccc(NC(=O)Cc4ccccc4OC)cc3)no2)c1 | -12.2 | 0.9 | -1.9 | 78.3* | -78.3 | -14.3
CCn1c2ccccc2c2cc(NC(=O)c3cc(OC)cc(OC)c3)ccc21 | -4.4 | 1.5 | -20.4 | 77.4* | -77.4 | -10.6
COc1ccc(-c2cn3c(C)c(C(=O)Nc4cc(NC(C)=O)ccc4OC)sc3n2)cc1 | -11.7 | 0.5 | 3.8 | 75.5* | -75.5 | 4.1
COc1ccc(CC(=O)Nc2cccc(-c3ccc4nnc(C)n4n3)c2)cc1 | 72.7* | -2.1 | 9.8 | . | . | 0.9
COc1cc(OC)cc(-c2c(-c3cccs3)c3cc(-c4ccc5[nH]ccc5c4)ccc3n2C)c1 | 8.6 | -0.4 | 2.5 | 79.6* | -79.6 | -9.4
O=C1[C@@H]2Cc3c([nH]c4ccccc34)C(c3cccc([N+](=O)[O-])c3)N2C(=O)CN1C1CCN(Cc2ccccc2)CC1 (stereo partly drawn) | 82.2* | 1.0 | 7.9 | 62.2 | -62.2 | -7.8
O=C(NC(=S)NNC(=O)c1ccccc1O)c1ccc(F)cc1 | 3.5 | -1.3 | -7.1 | 125.3* | -125.4 | 6.1
CCOC(=O)c1cnc2cc(-c3ccc(Cl)cc3)nn2c1N | -5.1 | -15.2 | -12.2 | 86.4* | -86.4 | -0.5
O=[N+]([O-])c1ccc2nc(-c3ccc(Cl)cc3)n(OCc3ccccc3)c2c1 | -6.2 | 2.7 | 7.6 | 80.7* | -80.7 | 4.1
Cc1cc(C)n2nc(CNS(=O)(=O)c3ccc(CC(C)C)cc3)nc2n1 | -7.6 | 0.6 | 6.9 | -26.2 | 26.2 | 2.9
CCOc1ccc(N/C=C/C(=O)c2ccc(OC)c(OC)c2)cc1 | 2.3 | -1.5 | -7.3 | 52.3 | -52.3 | 1.1
Cc1[nH]c(=O)[nH]c(=O)c1S(=O)(=O)NCCc1ccc(S(N)(=O)=O)cc1 | -7.5 | 0.1 | 1.1 | -15.6 | 15.6 | 3.2
O=C(C1CC1)N(CCc1ccccc1)Cc1nc2ccccc2c(=O)[nH]1 | -6.7 | -0.1 | -7.2 | -10.0 | 10.0 | -7.8
O=C(N/N=C/c1ccccc1O)c1ccc2c(c1)OCO2 | -1.6 | 0.7 | 3.6 | 81.2* | -81.2 | -4.8
Cc1ccc(S(=O)(=O)N2C(=O)C(c3ccccc3)SC2=Nc2ccccc2)cc1 (stereo not drawn) | 42.7* | 0.6 | -3.9 | -15.5 | 15.5 | -4.8
N#Cc1ccc(CN2CCN(C(=O)CC(NC(=O)c3ccccc3)c3ccccc3)CC2)cc1 (stereo not drawn) | 2.5 | -0.3 | -5.6 | 5.4 | -5.4 | 3.0
CC1CCN(Cc2c(C(=O)N/N=C/c3ccccc3O)nnn2-c2nonc2N)CC1 | 20.9* | -0.7 | 6.5 | 14.6 | -14.6 | -5.2
O=C(Nc1c(F)cccc1F)c1ccc2c(c1)CCN2S(=O)(=O)c1ccccc1 | -4.0 | 0.1 | -14.2 | 38.6 | -38.6 | -6.1
CC(S(=O)(=O)c1ccccc1)S(=O)(=O)c1ccccc1 | . | . | 0.9 | . | . | 9.7
COC(=O)c1cc(S(=O)(=O)N2CCCCC2)c[nH]1 | -1.2 | 0.8 | 2.6 | -19.3 | 19.3 | -2.0
COc1ccc(OC)c2sc(N(CCN(C)C)C(=O)c3ccc4ccccc4c3)nc12 | 30.4* | -1.3 | 9.4 | -12.2 | 12.2 | -5.0

Source: PubChem (several laboratories)
